The results in this text go back to ChEMBL document CHEMBL1221279, “Synthesis, biological evaluation, and structure-activity relationship study of novel cytotoxic aza-caffeic acid derivatives” (Bioorg Med Chem, 2010).

Active and inactive are the calls of the source. The rule behind the calls is not given here.

One test concerns K562. As to the kind of experiment: Induction of apoptosis in human K562 cells using Annexin V/PI staining at 2 uM after 48 hrs by flow cytometry relative to control (reference value: 4.17%). Format: functional.
Settings: not given
Compound `CCOc1ccc(COc2c(OC)cc(/C=C/C(=O)N3CCN(Cc4ccc(Cl)c(Cl)c4)CC3)cc2OC)cc1` came in with an Activity of 10.95%.

A further test concerns K562. The test can be described thus: Cytotoxicity against human K562 cells at up to 8 uM by MTT assay. Format: functional, cell-based. The settings on record: TDE = time-dependent effect. The method, boiled down:
(§1)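 K562 cells grown in MEM with 10% fetal calf serum at 37 °C, 5% CO2, seeded in quadruplicate at 5 × 10³ per well. After 24 h, exposed to a range of concentrations for 48 or 72 h. MTT added for 4 h, formazan dissolved in DMSO, read at 570 nm. Viability expressed as % of untreated control, mean S.D. of at least three independent experiments.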
Turning to `CCOc1ccc(COc2c(OC)cc(/C=C/C(=O)N3CCN(Cc4ccc(Cl)c(Cl)c4)CC3)cc2OC)cc1`, the Activity result is “tde”.

Tested on in another test: not listed separately
The test can be described thus: Cytotoxicity against human ECA109 cells after 72 hrs by MTT assay. It is filed as functional, cell-based. The settings on record: ECa-109, 72 h. The method, boiled down:
(§2)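 Cells grown in MEM with 10% fetal calf serum, penicillin and streptomycin at 37 °C, 5% CO2. Exponentially growing cells seeded in quadruplicate at 5 × 10³ per well and left 24 h before compounds (DMSO stocks) were added. After 72 h exposure, MTT added for 4 h at 37 °C, formazan dissolved in DMSO, read at 570 nm. IC50 read graphically from dose–response curves.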
The compound `COc1ccc(/C=C/C(=O)NCCN2CCOCC2)cc1OC` came in with an IC50 of over 200 µM.
On the same count and under the same terms, then `COc1ccc(/C=C/C(=O)NCCc2c[nH]c3ccccc23)cc1OC`, with over 200 µM; and `CCOc1ccc(COc2c(OC)cc(/C=C/C(=O)N3CCN(Cc4ccc(Cl)c(Cl)c4)CC3)cc2OC)cc1`, with 1.1 µM.

The next test relates to KB. The test can be described thus: Cytotoxicity against human KB cells after 72 hrs by MTT assay.
Settings: not given
Format: functional, cell-based. The gist of the method:
as §2
`COc1ccc(/C=C/C(=O)NCCN2CCOCC2)cc1OC` gave an IC50 of over 200 µM.
Same read-out and setting: then `COc1ccc(/C=C/C(=O)NCCc2c[nH]c3ccccc23)cc1OC`, with over 200 µM; and `CCOc1ccc(COc2c(OC)cc(/C=C/C(=O)N3CCN(Cc4ccc(Cl)c(Cl)c4)CC3)cc2OC)cc1`, with 0.2 µM.

Another test deals with PC-3. The test can be described thus: Cytotoxicity against human PC3 cells after 72 hrs by MTT assay. Format: functional, cell-based. To be noted: PC-3, 72 h. The method, boiled down:
as §2
In the case of `COc1ccc(/C=C/C(=O)NCCN2CCOCC2)cc1OC`, the IC50 was over 200 µM.
The compound `COc1ccc(/C=C/C(=O)NCCc2c[nH]c3ccccc23)cc1OC` displayed an IC50 of over 200 µM.
Same read-out and setting: then `CCOc1ccc(COc2c(OC)cc(/C=C/C(=O)N3CCN(Cc4ccc(Cl)c(Cl)c4)CC3)cc2OC)cc1`, with over 200 µM.

Tested on in the next test: not listed separately
As to the kind of experiment: Cytotoxicity against human LS 174T cells after 72 hrs by MTT assay. Format: functional, cell-based. The settings on record: LS174T. The method, boiled down:
as §2
The compound `COc1ccc(/C=C/C(=O)NCCN2CCOCC2)cc1OC` gave an IC50 of over 200 µM.
`COc1ccc(/C=C/C(=O)NCCc2c[nH]c3ccccc23)cc1OC` registered an IC50 of over 200 µM.
`CCOc1ccc(COc2c(OC)cc(/C=C/C(=O)N3CCN(Cc4ccc(Cl)c(Cl)c4)CC3)cc2OC)cc1`: the 50% inhibitory concentration (IC50) was over 200 µM.

Tested on in another test: not listed separately
As to the kind of experiment: Cytotoxicity against human Bel7404 cells after 72 hrs by MTT assay. Format: functional, cell-based. The settings on record: BEL-7404, 72 h. The method, boiled down:
as §2
With `COc1ccc(/C=C/C(=O)NCCN2CCOCC2)cc1OC`, the IC50 was over 200 µM.
For `COc1ccc(/C=C/C(=O)NCCc2c[nH]c3ccccc23)cc1OC`, the IC50 was over 200 µM.
Take `CCOc1ccc(COc2c(OC)cc(/C=C/C(=O)N3CCN(Cc4ccc(Cl)c(Cl)c4)CC3)cc2OC)cc1`: the IC50 is 2 µM.

A further test concerns K562. The test can be described thus: Induction of apoptosis in human K562 cells using Annexin V/PI staining at 2 uM after 72 hrs by flow cytometry relative to control (reference value: 5.45%). Format: functional.
Settings: not given
The compound `CCOc1ccc(COc2c(OC)cc(/C=C/C(=O)N3CCN(Cc4ccc(Cl)c(Cl)c4)CC3)cc2OC)cc1` returned an Activity of 17.82%.

For a further test, the system named is K562. As to the kind of experiment: Induction of apoptosis in human K562 cells assessed as increase of Bax/Bcl-2 ratio after 48 hrs by Western blotting. It is filed as functional, cell-based.
Settings: not given
The method, boiled down: (§3)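 K562 cells treated for 48 h at the indicated concentrations, then lysed in Tris-HCl pH 7.5/NaCl buffer with protease inhibitors. Protein measured by Lowry assay. 40 µg total protein run on SDS–PAGE and blotted to PVDF. Probed overnight at 4 °C with anti-caspase-3, anti-Bax, anti-Bcl-2 and anti-β-actin, with HRP secondary and chemiluminescence. Bands quantified by densitometry, at least three independent experiments.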
`CCOc1ccc(COc2c(OC)cc(/C=C/C(=O)N3CCN(Cc4ccc(Cl)c(Cl)c4)CC3)cc2OC)cc1`: the Activity entry is “Dose-dependent effect”.

Tested on in the next test: not listed separately
The test can be described thus: Cytotoxicity against human HO8910 cells after 72 hrs by MTT assay. It is filed as functional, cell-based. To be noted: HO-8910, 72 h. The gist of the method:
as §2
The compound `COc1ccc(/C=C/C(=O)NCCN2CCOCC2)cc1OC` showed an IC50 of over 200 µM.
Turning to `COc1ccc(/C=C/C(=O)NCCc2c[nH]c3ccccc23)cc1OC`, the IC50 is over 200 µM.
For the compound `CCOc1ccc(COc2c(OC)cc(/C=C/C(=O)N3CCN(Cc4ccc(Cl)c(Cl)c4)CC3)cc2OC)cc1`, the IC50 was over 200 µM.

A further test concerns A549. As to the kind of experiment: Cytotoxicity against human A549 cells after 72 hrs by MTT assay. The settings on record: A549, 72 h. It is filed as functional, cell-based. The method, boiled down: as §2
With `COc1ccc(/C=C/C(=O)NCCN2CCOCC2)cc1OC`, the concentration for half-maximal inhibition (IC50) was over 200 µM.
Same read-out and setting: then `COc1ccc(/C=C/C(=O)NCCc2c[nH]c3ccccc23)cc1OC`, with over 200 µM; and `CCOc1ccc(COc2c(OC)cc(/C=C/C(=O)N3CCN(Cc4ccc(Cl)c(Cl)c4)CC3)cc2OC)cc1`, with 63.4 µM.

Another test has as its system K562. The test can be described thus: Induction of apoptosis in human K562 cells using Annexin V/PI staining at 8 uM after 72 hrs by flow cytometry relative to control (reference value: 5.45%). Format: functional.
Settings: not given
Take `CCOc1ccc(COc2c(OC)cc(/C=C/C(=O)N3CCN(Cc4ccc(Cl)c(Cl)c4)CC3)cc2OC)cc1`: the Activity stood at 20.38%.

Another test relates to BGC-823. The test can be described thus: Cytotoxicity against human BGC823 cells after 72 hrs by MTT assay. Format: functional, cell-based. The settings on record: BGC-823, 72 h. The method, boiled down: as §2
`COc1ccc(/C=C/C(=O)NCCN2CCOCC2)cc1OC` returned an IC50 of over 200 µM.
Take `COc1ccc(/C=C/C(=O)NCCc2c[nH]c3ccccc23)cc1OC`: the IC50 was over 200 µM.
For the compound `CCOc1ccc(COc2c(OC)cc(/C=C/C(=O)N3CCN(Cc4ccc(Cl)c(Cl)c4)CC3)cc2OC)cc1`, the IC50 was over 200 µM.

In the next test the test system is HL-60. The test can be described thus: Cytotoxicity against human HL60 cells after 72 hrs by MTT assay. Format: functional, cell-based. To be noted: HL-60, 72 h. The method, boiled down:
as §2
With `COc1ccc(/C=C/C(=O)NCCN2CCOCC2)cc1OC`, the IC50 is over 200 µM.
Turning to `COc1ccc(/C=C/C(=O)NCCc2c[nH]c3ccccc23)cc1OC`, the IC50 was over 200 µM.
The compound `CCOc1ccc(COc2c(OC)cc(/C=C/C(=O)N3CCN(Cc4ccc(Cl)c(Cl)c4)CC3)cc2OC)cc1` returned an IC50 of over 200 µM.

Another test concerns K562. The test can be described thus: Induction of apoptosis in human K562 cells using Annexin V/PI staining at 0.5 uM after 72 hrs by flow cytometry relative to control (reference value: 5.45%). Format: functional.
Settings: not given
`CCOc1ccc(COc2c(OC)cc(/C=C/C(=O)N3CCN(Cc4ccc(Cl)c(Cl)c4)CC3)cc2OC)cc1` displayed an Activity of 13.71%.

The next test deals with CNE. As to the kind of experiment: Cytotoxicity against human CNE cells after 72 hrs by MTT assay. Format: functional, cell-based.
Settings: not given
The method, boiled down:
as §2
Compound `COc1ccc(/C=C/C(=O)NCCN2CCOCC2)cc1OC` registered an IC50 of over 200 µM.
On the same count and under the same terms, then `COc1ccc(/C=C/C(=O)NCCc2c[nH]c3ccccc23)cc1OC`, with over 200 µM.
`CCOc1ccc(COc2c(OC)cc(/C=C/C(=O)N3CCN(Cc4ccc(Cl)c(Cl)c4)CC3)cc2OC)cc1`: the IC50 was over 200 µM.

Another test concerns K562. The test can be described thus: Induction of apoptosis in human K562 cells assessed as up-regulation of caspase 3 expression at up to 8 uM after 48 hrs by Western blotting. Format: functional, cell-based.
Settings: not given
The gist of the method:
as §3
`CCOc1ccc(COc2c(OC)cc(/C=C/C(=O)N3CCN(Cc4ccc(Cl)c(Cl)c4)CC3)cc2OC)cc1`: the outcome was Active.

In another test the test system is K562. As to the kind of experiment: Induction of apoptosis in human K562 cells using Annexin V/PI staining at 8 uM after 48 hrs by flow cytometry relative to control (reference value: 4.17%). It is filed as functional.
Settings: not given
Regarding `CCOc1ccc(COc2c(OC)cc(/C=C/C(=O)N3CCN(Cc4ccc(Cl)c(Cl)c4)CC3)cc2OC)cc1`, the Activity came to 14.83%.

A further test relates to K562. As to the kind of experiment: Cytotoxicity against human K562 cells assessed as reduction of cell viability at 8 uM after 72 hrs by MTT assay relative to control. It is filed as functional.
Settings: not given
The gist of the method: as §1
For `CCOc1ccc(COc2c(OC)cc(/C=C/C(=O)N3CCN(Cc4ccc(Cl)c(Cl)c4)CC3)cc2OC)cc1`, the Activity was 37.9%.

The test system of a further test is K562. The test can be described thus: Induction of apoptosis in human K562 cells using Annexin V/PI staining at 0.5 uM after 48 hrs by flow cytometry relative to control (reference value: 4.17%). Format: functional.
Settings: not given
In turn, `CCOc1ccc(COc2c(OC)cc(/C=C/C(=O)N3CCN(Cc4ccc(Cl)c(Cl)c4)CC3)cc2OC)cc1` had an Activity of 8.26%.

Another test deals with HeLa. The test can be described thus: Cytotoxicity against human HeLa cells after 72 hrs by MTT assay. Format: functional, cell-based.
Settings: not given
The gist of the method:
as §2
`COc1ccc(/C=C/C(=O)NCCN2CCOCC2)cc1OC` returned an IC50 of over 200 µM.
With `COc1ccc(/C=C/C(=O)NCCc2c[nH]c3ccccc23)cc1OC`, the IC50 is over 200 µM.
`CCOc1ccc(COc2c(OC)cc(/C=C/C(=O)N3CCN(Cc4ccc(Cl)c(Cl)c4)CC3)cc2OC)cc1` gave an IC50 of over 200 µM.

In another test the test system is K562. As to the kind of experiment: Cytotoxicity against human K562 cells after 72 hrs by MTT assay. It is filed as functional, cell-based.
Settings: not given
The gist of the method: as §2
As to `CCOc1ccc(COc2c(OC)cc(/C=C/C(=O)N3CCN(Cc4ccc(Cl)c(Cl)c4)CC3)cc2OC)cc1`, the Activity result was “Dose-dependent effect”.

The same test, now with this note: K562, 72 h.
The compound `COc1ccc(/C=C/C(=O)NCCN2CCOCC2)cc1OC` gave an IC50 of over 200 µM.
Still for that read-out and setting: then `COc1ccc(/C=C/C(=O)NCCc2c[nH]c3ccccc23)cc1OC`, with over 200 µM; and `CCOc1ccc(COc2c(OC)cc(/C=C/C(=O)N3CCN(Cc4ccc(Cl)c(Cl)c4)CC3)cc2OC)cc1`, with 1.7 µM.
